# Data: ChEMBL document CHEMBL3585269, “Simple structural modifications confer cytotoxicity to allobetulin” (Bioorg Med Chem, 2015)
# pEC50: −log10 of the molar value.
# Assays:
# A549 = assay: Cytotoxicity against human A549 cells by SRB assay; format: functional, cell-based; details: for pEC50: Homo sapiens, A549, read-out: EC50; for EC50: a549
# Method in brief: (§1)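 Photometric sulforhodamine B (SRB) read-out after 96 h of compound treatment. EC50 values are averaged from three independent experiments, each run in triplicate, and reported with a 95% confidence interval. The assay has an upper cut-off.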
# 8505C = assay: Cytotoxicity against human 8505C cells by SRB assay; format: functional, cell-based; details: for pEC50: Homo sapiens, 8505C, read-out: EC50; for EC50: 8505c; method in brief: as §1
# HT-29 = assay: Cytotoxicity against human HT-29 cells by SRB assay; format: functional, cell-based; details: for pEC50: Homo sapiens, HT-29, read-out: EC50; for EC50: ht-29; method in brief: as §1
# [1] = Cytotoxicity against human 518A2 cells by SRB assay; format: functional, cell-based; details: for pEC50: Homo sapiens, 518A2, read-out: EC50; for EC50: 518a2; method in brief: as §1
# MCF7 = assay: Cytotoxicity against human MCF7 cells by SRB assay; format: functional, cell-based; details: for pEC50: Homo sapiens, MCF7, read-out: EC50; for EC50: mcf7; method in brief: as §1
# A2780 = assay: Cytotoxicity against human A2780 cells by SRB assay; format: functional, cell-based; details: for pEC50: Homo sapiens, A2780, read-out: EC50; for EC50: a2780; method in brief: as §1
# [2] = Cytotoxicity against mouse NIH/3T3 cells by SRB assay; format: cell-based; details: NIH3T3
SMILES,pEC50 (A549),pEC50 (8505C),pEC50 (HT-29),pEC50 [1],pEC50 (MCF7),pEC50 (A2780),EC50 (A549),EC50 (8505C),EC50 (HT-29),EC50 [1],EC50 (MCF7),EC50 (A2780),pEC50 [2]
CC1(C)CC[C@]23CC[C@]4(C)[C@H](CC[C@@H]5[C@@]6(C)C=C(O)C(=O)C(C)(C)[C@@H]6CC[C@]54C)[C@H]2[C@H]1OC3,4.63,< 4.52,< 4.52,< 4.52,< 4.52,< 4.52,–,–,–,–,–,–,–
CC1(C)CC[C@]23CC[C@]4(C)[C@H](CC[C@@H]5[C@@]6(C)CCC(=O)OC(C)(C)[C@@H]6CC[C@]54C)[C@H]2[C@H]1OC3,< 4.52,< 4.52,< 4.52,< 4.52,< 4.52,< 4.52,–,–,–,–,–,–,–
CC1(C)CC[C@]23CC[C@]4(C)[C@H](CC[C@@H]5[C@@]6(C)CC/C(=N\O)C(C)(C)[C@@H]6CC[C@]54C)[C@H]2[C@H]1OC3,–,–,–,–,–,–,ND(Insoluble),ND(Insoluble),ND(Insoluble),ND(Insoluble),ND(Insoluble),ND(Insoluble),–
C=C(C)[C@@H]1CC[C@]2(C)[C@H](CC[C@@H]3[C@H]4[C@H]5OC[C@@]4(CCC5(C)C)CC[C@]32C)[C@@]1(C)CCC#N,4.67,< 4.52,< 4.52,4.59,< 4.52,< 4.52,–,–,–,–,–,–,–
CC1(C)CC[C@]23CC[C@]4(C)[C@H](CC[C@@H]5[C@@]6(C)CC[C@@H](N)C(C)(C)[C@@H]6CC[C@]54C)[C@H]2[C@H]1OC3,4.90,4.81,5.17,4.99,4.82,4.89,–,–,–,–,–,–,4.80
CC1(C)CC[C@]23CC[C@]4(C)[C@H](CC[C@@H]5[C@@]6(C)CC[C@H](N)C(C)(C)[C@@H]6CC[C@]54C)[C@H]2[C@H]1OC3,5.14,5.11,5.21,5.27,4.98,5.18,–,–,–,–,–,–,5.14
C=C(C)[C@@H]1CC[C@]2(C)[C@H](CC[C@@H]3[C@H]4[C@H]5OC[C@@]4(CCC5(C)C)CC[C@]32C)[C@@]1(C)CCC(=O)OC,< 4.52,< 4.52,< 4.52,< 4.52,< 4.52,< 4.52,–,–,–,–,–,–,–
C=C(C)[C@@H]1CC[C@]2(C)[C@H](CC[C@@H]3[C@H]4[C@H]5OC[C@@]4(CCC5(C)C)CC[C@]32C)[C@@]1(C)CCC(=O)O,–,–,–,–,–,–,ND(Insoluble),ND(Insoluble),ND(Insoluble),ND(Insoluble),ND(Insoluble),ND(Insoluble),–
C=C(C)[C@@H]1CC[C@]2(C)[C@H](CC[C@@H]3[C@H]4[C@H]5OC[C@@]4(CCC5(C)C)CC[C@]32C)[C@@]1(C)CCC(=O)OCC,< 4.52,< 4.52,< 4.52,< 4.52,< 4.52,< 4.52,–,–,–,–,–,–,–
C=C(C)[C@@H]1CC[C@]2(C)[C@H](CC[C@@H]3[C@H]4[C@H]5OC[C@@]4(CCC5(C)C)CC[C@]32C)[C@@]1(C)CCC(=O)OCCC,< 4.52,< 4.52,< 4.52,< 4.52,< 4.52,< 4.52,–,–,–,–,–,–,–
C=CCOC(=O)CC[C@]1(C)[C@H]2CC[C@@H]3[C@H]4[C@H]5OC[C@@]4(CCC5(C)C)CC[C@@]3(C)[C@]2(C)CC[C@H]1C(=C)C,< 4.52,< 4.52,< 4.52,< 4.52,< 4.52,< 4.52,–,–,–,–,–,–,–
C#CCOC(=O)CC[C@]1(C)[C@H]2CC[C@@H]3[C@H]4[C@H]5OC[C@@]4(CCC5(C)C)CC[C@@]3(C)[C@]2(C)CC[C@H]1C(=C)C,< 4.52,< 4.52,< 4.52,< 4.52,< 4.52,< 4.52,–,–,–,–,–,–,–
C=C(C)[C@@H]1CC[C@]2(C)[C@H](CC[C@@H]3[C@H]4[C@H]5OC[C@@]4(CCC5(C)C)CC[C@]32C)[C@@]1(C)CCC(=O)OCCCC,< 4.52,< 4.52,< 4.52,< 4.52,< 4.52,< 4.52,–,–,–,–,–,–,–
C=C(C)[C@@H]1CC[C@]2(C)[C@H](CC[C@@H]3[C@H]4[C@H]5OC[C@@]4(CCC5(C)C)CC[C@]32C)[C@@]1(C)CCC(=O)OCc1ccccc1,–,–,–,–,–,–,ND(Insoluble),ND(Insoluble),ND(Insoluble),ND(Insoluble),ND(Insoluble),ND(Insoluble),–
CC1(C)CC[C@]23CC[C@]4(C)[C@H](CC[C@@H]5[C@@](C)(CC(=O)O)[C@H](C(C)(C)C(=O)O)CC[C@]54C)[C@H]2[C@H]1OC3,–,–,–,–,–,–,ND(Insoluble),ND(Insoluble),ND(Insoluble),ND(Insoluble),ND(Insoluble),ND(Insoluble),–
COC(=O)C[C@]1(C)[C@H]2CC[C@@H]3[C@H]4[C@H]5OC[C@@]4(CCC5(C)C)CC[C@@]3(C)[C@]2(C)CC[C@H]1C(C)(C)C(=O)OC,< 4.52,4.57,4.76,4.53,4.53,4.74,–,–,–,–,–,–,–
CCOC(=O)C[C@]1(C)[C@H]2CC[C@@H]3[C@H]4[C@H]5OC[C@@]4(CCC5(C)C)CC[C@@]3(C)[C@]2(C)CC[C@H]1C(C)(C)C(=O)OCC,5.23,4.61,4.75,4.58,4.58,4.72,–,–,–,–,–,–,4.60
CCCOC(=O)C[C@]1(C)[C@H]2CC[C@@H]3[C@H]4[C@H]5OC[C@@]4(CCC5(C)C)CC[C@@]3(C)[C@]2(C)CC[C@H]1C(C)(C)C(=O)OCCC,< 4.52,< 4.52,4.57,< 4.52,< 4.52,4.65,–,–,–,–,–,–,–
C=CCOC(=O)C[C@]1(C)[C@H]2CC[C@@H]3[C@H]4[C@H]5OC[C@@]4(CCC5(C)C)CC[C@@]3(C)[C@]2(C)CC[C@H]1C(C)(C)C(=O)OCC=C,< 4.52,< 4.52,4.53,< 4.52,< 4.52,4.64,–,–,–,–,–,–,–
C#CCOC(=O)C[C@]1(C)[C@H]2CC[C@@H]3[C@H]4[C@H]5OC[C@@]4(CCC5(C)C)CC[C@@]3(C)[C@]2(C)CC[C@H]1C(C)(C)C(=O)OCC#C,4.68,4.73,4.80,4.76,4.57,4.90,–,–,–,–,–,–,–
CCCCOC(=O)C[C@]1(C)[C@H]2CC[C@@H]3[C@H]4[C@H]5OC[C@@]4(CCC5(C)C)CC[C@@]3(C)[C@]2(C)CC[C@H]1C(C)(C)C(=O)OCCCC,< 4.52,< 4.52,< 4.52,< 4.52,< 4.52,< 4.52,–,–,–,–,–,–,–
CC1(C)CC[C@]23CC[C@]4(C)[C@H](CC[C@@H]5[C@@](C)(CC(=O)OCc6ccccc6)[C@H](C(C)(C)C(=O)OCc6ccccc6)CC[C@]54C)[C@H]2[C@H]1OC3,–,–,–,–,–,–,ND(Insoluble),ND(Insoluble),ND(Insoluble),ND(Insoluble),ND(Insoluble),ND(Insoluble),–
CC1(C)CC[C@]23CC[C@]4(C)[C@H](CC[C@@H]5[C@@]6(C)CC[C@H](O)C(C)(C)[C@@H]6CC[C@]54C)[C@H]2[C@H]1OC3 [ALLOBETULIN],< 4.52,< 4.52,< 4.52,< 4.52,< 4.52,< 4.52,–,–,–,–,–,–,–
C=C(C)[C@@H]1CC[C@]2(CO)CC[C@]3(C)[C@H](CC[C@@H]4[C@@]5(C)CC[C@H](O)C(C)(C)[C@@H]5CC[C@]43C)[C@@H]12 [BETULIN],4.69,< 4.52,< 4.52,4.54,4.61,4.53,–,–,–,–,–,–,–
